Measurements gathered from unrelated publications.
Organism: Escherichia coli
Observed: microbial killing

COc1c(C)c(OC)c(C(=O)/C=C/c2ccccc2)c(OC)c1C — MBC (broth dilution; ATCC25922): > 5000 µg/mL
CO[C@H]1O[C@H](COC(c2ccccc2)(c2ccccc2)c2ccccc2)[C@@H](OC(=O)c2ccc(C(C)(C)C)cc2)[C@H](OC(=O)c2ccc(C(C)(C)C)cc2)[C@H]1OC(=O)c1ccc(C(C)(C)C)cc1 — MBC (broth dilution): 16 µg/mL
O=c1[nH]cc(F)c(=O)[nH]1 — MBC (broth dilution; 48 h): > 32 µg/mL
COc1c(C)c(OC(=O)c2ccccc2)c(C)c(O)c1C(=O)/C=C/c1ccccc1 — MBC (broth dilution; ATCC25922): > 5000 µg/mL
CCn1cc(C(=O)O)c(=O)c2cc(F)c(N3CCNCC3)cc21 — MBC (broth dilution; ATCC 8739; ATCC8739): 1 µM
N#CC(=Cc1ccccc1O)C1=NC(=O)C(=Cc2cn(-c3ccccc3)nc2-c2ccccc2)S1 — MBC (broth dilution): 0.5 µg/mL
COc1c(C)c(OC(=O)c2ccc(C)cc2)c(C)c(O)c1C(=O)/C=C/c1ccccc1 — MBC (broth dilution; ATCC25922): > 5000 µg/mL
O=C(O)c1cn(C2CC2)c2cc(N3CCNCC3)c(F)cc2c1=O — MBC (broth dilution): 0.25 µg/mL
COc1cc(Cc2cnc(N)nc2N)cc(OC)c1OC — MBC (broth dilution; 48 h): > 32 µg/mL
N#CC(=Cc1cn(-c2ccccc2)nc1-c1ccccc1)C1=NC(=O)CS1 — MBC (broth dilution): 0.25 µg/mL
CN[C@H](CC(C)C)C(=O)N[C@H]1C(=O)N[C@@H](CC(N)=O)C(=O)N[C@H]2C(=O)N[C@H]3C(=O)N[C@H](C(=O)N[C@H](C(=O)O)c4cc(O)cc(O)c4-c4cc3ccc4O)[C@H](O)c3ccc(c(Cl)c3)Oc3cc2cc(c3O[C@@H]2O[C@H](CO)[C@@H](O)[C@H](O)[C@H]2O[C@H]2C[C@](C)(N)[C@H](O)[C@H](C)O2)Oc2ccc(cc2Cl)[C@H]1O — MBC (broth dilution; ATCC 8739; ATCC8739): > 128 µM
CNC1=C([N+](=O)[O-])C2(C(=O)Nc3ccccc32)C2=C(O1)C(=O)c1ccccc1C2=O (stereo not drawn) — MBC (ATCC25922): ≤ 500 µg/mL
